Activity calls are given as the source filed them. The calls are words filed in the database; no cut-off is given here.

A short description of assay [1]: Selectivity ratio of IC50 for TCPTP to IC50 for PTP1B.
Assay [2] deals with T1, Tyrosine-protein phosphatase non-receptor type 1 (Homo sapiens, UniProt P18031).
T1 sequence (P18031 whole entry): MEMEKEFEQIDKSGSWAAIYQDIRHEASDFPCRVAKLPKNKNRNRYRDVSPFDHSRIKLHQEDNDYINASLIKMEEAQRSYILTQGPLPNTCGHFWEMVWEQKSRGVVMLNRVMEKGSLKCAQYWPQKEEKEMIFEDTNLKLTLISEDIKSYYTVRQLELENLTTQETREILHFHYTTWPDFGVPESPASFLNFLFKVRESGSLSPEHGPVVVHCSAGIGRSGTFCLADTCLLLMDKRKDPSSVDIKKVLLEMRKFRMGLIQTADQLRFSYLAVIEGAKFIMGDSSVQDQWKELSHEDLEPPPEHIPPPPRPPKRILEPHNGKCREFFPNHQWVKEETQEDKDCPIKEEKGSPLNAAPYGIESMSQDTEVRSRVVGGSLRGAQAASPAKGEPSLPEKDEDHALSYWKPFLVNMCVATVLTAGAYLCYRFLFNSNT
The assay can be described thus: Inhibition of PTP1B using p-nitrophenyl phosphate as substrate. The method in brief:
(§1)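 IC50 values were obtained by regression analysis and reported as mean ± SD of three replicate determinations.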

Assay [3] concerns the target T2, M-phase inducer phosphatase 2 (Homo sapiens, UniProt P30305).
T2 sequence (P30305 whole entry): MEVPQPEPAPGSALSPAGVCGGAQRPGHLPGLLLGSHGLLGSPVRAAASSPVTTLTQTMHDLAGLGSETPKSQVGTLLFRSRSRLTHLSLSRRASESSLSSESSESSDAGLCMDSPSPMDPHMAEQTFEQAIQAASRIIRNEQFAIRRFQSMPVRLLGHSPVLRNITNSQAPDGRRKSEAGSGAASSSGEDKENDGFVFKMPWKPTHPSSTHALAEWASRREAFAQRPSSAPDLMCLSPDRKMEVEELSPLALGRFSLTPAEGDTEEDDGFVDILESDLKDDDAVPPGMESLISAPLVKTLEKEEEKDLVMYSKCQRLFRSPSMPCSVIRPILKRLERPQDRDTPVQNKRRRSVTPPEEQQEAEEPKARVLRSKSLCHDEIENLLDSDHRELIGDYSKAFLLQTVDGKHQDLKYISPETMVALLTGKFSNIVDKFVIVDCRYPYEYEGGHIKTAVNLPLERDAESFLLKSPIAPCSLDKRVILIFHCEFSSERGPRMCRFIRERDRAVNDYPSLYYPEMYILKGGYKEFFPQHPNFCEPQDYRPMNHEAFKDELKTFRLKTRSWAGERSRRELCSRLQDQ
Briefly: Inhibition of human recombinant CDC25B. The gist of the method:
as §1

The target in assay [4] is Receptor-type tyrosine-protein phosphatase alpha (Homo sapiens) (UniProt P18433). Briefly: Inhibition of human recombinant PTPalpha at 20 ug/mL.
Chain of Receptor-type tyrosine-protein phosphatase alpha (Homo sapiens) (P18433 20-802 limits assumed): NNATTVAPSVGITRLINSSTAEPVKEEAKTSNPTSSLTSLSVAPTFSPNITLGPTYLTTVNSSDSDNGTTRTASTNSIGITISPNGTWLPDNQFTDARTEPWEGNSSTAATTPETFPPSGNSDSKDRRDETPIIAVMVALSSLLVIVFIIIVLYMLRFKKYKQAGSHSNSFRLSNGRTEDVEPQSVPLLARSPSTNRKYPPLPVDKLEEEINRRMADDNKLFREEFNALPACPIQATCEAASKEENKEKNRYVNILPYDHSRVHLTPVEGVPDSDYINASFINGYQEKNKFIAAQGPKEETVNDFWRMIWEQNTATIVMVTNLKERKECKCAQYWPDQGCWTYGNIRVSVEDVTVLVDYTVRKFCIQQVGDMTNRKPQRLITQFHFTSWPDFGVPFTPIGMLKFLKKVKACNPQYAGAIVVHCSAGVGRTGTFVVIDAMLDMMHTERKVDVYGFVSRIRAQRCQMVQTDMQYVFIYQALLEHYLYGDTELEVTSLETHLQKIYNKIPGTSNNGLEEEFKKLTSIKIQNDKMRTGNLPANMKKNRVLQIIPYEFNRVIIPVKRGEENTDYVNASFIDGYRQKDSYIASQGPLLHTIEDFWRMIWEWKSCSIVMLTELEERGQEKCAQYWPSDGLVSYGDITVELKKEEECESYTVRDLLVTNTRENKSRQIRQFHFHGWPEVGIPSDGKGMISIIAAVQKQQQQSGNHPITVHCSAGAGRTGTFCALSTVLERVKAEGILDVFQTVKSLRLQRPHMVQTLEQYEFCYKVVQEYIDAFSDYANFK
In assay [5] the target is T3, Tyrosine-protein phosphatase non-receptor type 2 (Homo sapiens, UniProt P17706).
T3 sequence (P17706 whole entry): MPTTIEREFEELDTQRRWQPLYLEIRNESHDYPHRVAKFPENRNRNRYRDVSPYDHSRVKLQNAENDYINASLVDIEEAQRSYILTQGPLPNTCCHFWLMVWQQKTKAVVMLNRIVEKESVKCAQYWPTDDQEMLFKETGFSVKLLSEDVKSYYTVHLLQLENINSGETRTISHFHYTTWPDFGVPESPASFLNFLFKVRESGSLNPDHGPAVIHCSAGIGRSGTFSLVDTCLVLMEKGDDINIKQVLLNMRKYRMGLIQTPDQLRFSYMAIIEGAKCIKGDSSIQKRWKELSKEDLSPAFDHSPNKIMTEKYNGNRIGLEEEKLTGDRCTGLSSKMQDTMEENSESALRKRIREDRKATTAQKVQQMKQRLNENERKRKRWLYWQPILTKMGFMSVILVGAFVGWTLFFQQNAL
Briefly: Inhibition of TCPTP. The method in brief: as §1

The target in assay [6] is T4, Tyrosine-protein phosphatase non-receptor type 6 (Homo sapiens, UniProt P29350). Briefly: Inhibition of human recombinant SHP1 in Tris buffer of pH 8 at 20 ug/mL.
T4 sequence (P29350 whole entry): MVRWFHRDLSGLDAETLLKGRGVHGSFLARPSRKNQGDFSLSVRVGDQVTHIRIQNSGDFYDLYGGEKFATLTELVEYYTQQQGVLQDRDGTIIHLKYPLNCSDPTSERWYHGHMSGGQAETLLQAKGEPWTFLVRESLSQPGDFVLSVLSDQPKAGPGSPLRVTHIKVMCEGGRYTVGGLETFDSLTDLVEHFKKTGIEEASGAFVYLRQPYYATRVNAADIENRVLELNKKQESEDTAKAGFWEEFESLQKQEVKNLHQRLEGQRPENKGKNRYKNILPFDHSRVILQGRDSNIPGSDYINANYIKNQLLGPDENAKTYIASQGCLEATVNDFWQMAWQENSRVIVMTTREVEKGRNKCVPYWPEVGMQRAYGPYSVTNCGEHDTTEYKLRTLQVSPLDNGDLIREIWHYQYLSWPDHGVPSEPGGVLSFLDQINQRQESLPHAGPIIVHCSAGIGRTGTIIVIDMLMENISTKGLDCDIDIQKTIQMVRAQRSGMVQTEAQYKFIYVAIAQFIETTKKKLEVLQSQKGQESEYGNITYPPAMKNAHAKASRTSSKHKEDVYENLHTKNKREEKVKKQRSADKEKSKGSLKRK
Assay [7] has as its target Receptor-type tyrosine-protein phosphatase F (Homo sapiens) (UniProt P10586). The assay can be described thus: Inhibition of human recombinant LAR at 20 ug/mL.
For assay [8], the target named is T4, Tyrosine-protein phosphatase non-receptor type 6. Briefly: Inhibition of human recombinant SHP1 in Tris buffer at pH 8 using OMPF as substrate. The method in brief:
as §1

Chain of Receptor-type tyrosine-protein phosphatase F (Homo sapiens) (P10586 whole entry): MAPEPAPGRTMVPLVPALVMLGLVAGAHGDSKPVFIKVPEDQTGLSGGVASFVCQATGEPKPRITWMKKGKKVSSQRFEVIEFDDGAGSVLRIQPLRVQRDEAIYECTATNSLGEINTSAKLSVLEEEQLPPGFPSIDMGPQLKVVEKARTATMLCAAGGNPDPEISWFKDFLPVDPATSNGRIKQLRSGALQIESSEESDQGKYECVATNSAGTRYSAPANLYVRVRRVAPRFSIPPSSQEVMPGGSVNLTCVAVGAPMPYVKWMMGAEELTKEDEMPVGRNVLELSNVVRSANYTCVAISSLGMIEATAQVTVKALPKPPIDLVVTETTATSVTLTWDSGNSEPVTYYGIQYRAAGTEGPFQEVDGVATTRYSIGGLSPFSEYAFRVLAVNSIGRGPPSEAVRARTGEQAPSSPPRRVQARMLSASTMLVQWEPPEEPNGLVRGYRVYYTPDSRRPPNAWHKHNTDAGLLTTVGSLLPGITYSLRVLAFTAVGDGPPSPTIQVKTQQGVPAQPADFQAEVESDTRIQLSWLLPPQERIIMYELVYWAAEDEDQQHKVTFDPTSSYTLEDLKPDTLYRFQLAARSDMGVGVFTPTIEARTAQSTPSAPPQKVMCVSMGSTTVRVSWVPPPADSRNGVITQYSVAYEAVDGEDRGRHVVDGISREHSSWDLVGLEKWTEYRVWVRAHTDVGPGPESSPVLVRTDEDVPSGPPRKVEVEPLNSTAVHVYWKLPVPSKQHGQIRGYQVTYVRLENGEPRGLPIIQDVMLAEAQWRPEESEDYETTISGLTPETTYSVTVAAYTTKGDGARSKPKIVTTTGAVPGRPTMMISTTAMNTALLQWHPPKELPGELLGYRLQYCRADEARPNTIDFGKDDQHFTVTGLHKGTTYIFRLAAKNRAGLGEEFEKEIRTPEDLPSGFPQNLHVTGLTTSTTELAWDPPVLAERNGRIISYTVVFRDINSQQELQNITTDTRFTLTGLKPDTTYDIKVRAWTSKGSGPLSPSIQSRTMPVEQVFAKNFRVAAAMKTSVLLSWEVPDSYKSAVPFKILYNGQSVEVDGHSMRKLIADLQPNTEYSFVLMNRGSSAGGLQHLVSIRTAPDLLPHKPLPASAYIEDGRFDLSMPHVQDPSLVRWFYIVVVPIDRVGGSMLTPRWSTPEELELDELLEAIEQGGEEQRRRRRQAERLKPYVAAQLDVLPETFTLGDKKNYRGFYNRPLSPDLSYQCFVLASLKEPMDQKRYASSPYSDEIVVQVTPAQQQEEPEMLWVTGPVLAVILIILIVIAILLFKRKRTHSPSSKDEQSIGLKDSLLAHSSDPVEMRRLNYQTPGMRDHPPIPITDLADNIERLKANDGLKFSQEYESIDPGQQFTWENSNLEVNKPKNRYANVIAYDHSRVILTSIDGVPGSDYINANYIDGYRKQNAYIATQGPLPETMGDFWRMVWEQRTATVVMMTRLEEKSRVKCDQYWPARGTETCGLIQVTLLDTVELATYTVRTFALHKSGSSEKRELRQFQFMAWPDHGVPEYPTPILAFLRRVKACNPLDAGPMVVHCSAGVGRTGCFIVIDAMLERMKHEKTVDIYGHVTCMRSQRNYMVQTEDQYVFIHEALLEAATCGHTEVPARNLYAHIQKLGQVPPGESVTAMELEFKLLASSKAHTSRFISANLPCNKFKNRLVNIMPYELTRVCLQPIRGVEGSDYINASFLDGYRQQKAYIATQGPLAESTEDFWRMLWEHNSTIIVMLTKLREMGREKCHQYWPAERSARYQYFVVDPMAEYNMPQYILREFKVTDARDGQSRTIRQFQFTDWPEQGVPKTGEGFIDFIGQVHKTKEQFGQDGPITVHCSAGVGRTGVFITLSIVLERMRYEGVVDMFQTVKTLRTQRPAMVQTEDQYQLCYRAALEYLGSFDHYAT

`O=C(NC(Cc1ccc2cc(O)ccc2c1)C(=O)O)c1ccccc1` (racemic): in assay [1], the Ratio IC50 was found to be 1. Moreover, the IC50 in assay [2] was greater than 300 µM.

For `O=C(NC(Cc1ccc2cc(OCc3ccccc3F)ccc2c1)C(=O)O)c1ccccc1` (racemic), the Ratio IC50 in assay [1] was 1. For the same compound, the IC50 in assay [3] came out at 19.4 µM; in assay [5], 9.43 µM; in assay [2], 6.55 µM. Besides, the inhibition result in assay [4], in assay [6] and in assay [7] was “inactive” each time.

`COc1ccc(COc2ccc3cc(CC(NC(=O)c4ccccc4)C(=O)O)ccc3c2)cc1` (racemic): the Ratio IC50 in assay [1] is 1. Besides, the midpoint of inhibition in assay [2], the IC50, lay at 14.3 µM.

For `O=C(NC(Cc1ccc2cc(OCc3ccc(Cl)cc3)ccc2c1)C(=O)O)c1ccccc1` (racemic), the Ratio IC50 in assay [1] stood at 1. For the same compound, the IC50 in assay [2] was found to be 21.7 µM.

As to `CC(C)(C)OC(=O)NC(Cc1ccc2cc(O)ccc2c1)C(=O)O` (racemic), the Ratio IC50 in assay [1] turned out to be 1. The IC50 in assay [2] was greater than 300 µM.

With `CC(C)(C)OC(=O)NC(Cc1ccc2cc(OCc3ccccc3F)ccc2c1)C(=O)O` (racemic), in assay [1], the Ratio IC50 came out at 1. This compound also displayed an IC50 in assay [2] of 11.1 µM.

In the case of `NC(Cc1ccc2cc(OCc3ccccc3F)ccc2c1)C(=O)O` (racemic), the Ratio IC50 in assay [1] worked out at 1. In assay [2], this compound registered a half-maximal inhibitory concentration (IC50) of 24.7 µM.

Consider `O=C(Cc1ccc(Cl)cc1)NC(Cc1ccc2cc(OCc3ccccc3F)ccc2c1)C(=O)O` (racemic), for which the Ratio IC50 in assay [1] worked out at 1. The IC50 in assay [3] is 8.44 µM; in assay [5], 12.9 µM; in assay [8], 15.6 µM; in assay [2], 7.91 µM. In addition, the inhibition entry in assay [4] and in assay [7] was “inactive” in each case.

Turning to `O=C(COc1ccc(Cl)cc1)NC(Cc1ccc2cc(OCc3ccccc3F)ccc2c1)C(=O)O` (racemic), in assay [1], the Ratio IC50 is 1. Further, the IC50 came out at 13.7 µM in assay [3], 17.5 µM in assay [5] and 10.8 µM in assay [2]. The inhibition entry in assay [4], in assay [6] and in assay [7] was “inactive” each time.

As for `O=C(CCc1ccccc1)NC(Cc1ccc2cc(OCc3ccccc3F)ccc2c1)C(=O)O` (racemic), the concentration for half-maximal inhibition (IC50) in assay [3] is 15.2 µM; in assay [5], 27.3 µM; in assay [2] it was 11.4 µM. The inhibition result in assay [4], in assay [6] and in assay [7] was “inactive” throughout.

Regarding `O=C(/C=C/c1ccccc1)NC(Cc1ccc2cc(OCc3ccccc3F)ccc2c1)C(=O)O` (racemic), the IC50 in assay [3] stood at 14.7 µM; in assay [5] it was 18.9 µM; in assay [2], 8.88 µM. Moreover, the inhibition result in assay [4], in assay [6] and in assay [7] was “inactive” each time.

As to `O=C(/C=C/c1ccccc1F)NC(Cc1ccc2cc(OCc3ccccc3F)ccc2c1)C(=O)O` (racemic), the Ratio IC50 in assay [1] is 1. In addition, the IC50 in assay [3] was 4.58 µM; in assay [5], 3.02 µM; in assay [8], 9.84 µM; in assay [2], 2.49 µM. In addition, the inhibition entry in assay [4] and in assay [7] was “inactive” throughout.

In the case of `O=C(/C=C/c1cccc(F)c1)NC(Cc1ccc2cc(OCc3ccccc3F)ccc2c1)C(=O)O` (racemic), the Ratio IC50 in assay [1] worked out at 1. In addition, the IC50 was 5.13 µM in assay [3], 6.08 µM in assay [5], 26.5 µM in assay [8] and 2.79 µM in assay [2]. The inhibition result in assay [4] and in assay [7] was “inactive” throughout.

Regarding `O=C(/C=C/c1ccc(F)cc1)NC(Cc1ccc2cc(OCc3ccccc3F)ccc2c1)C(=O)O` (racemic), the Ratio IC50 in assay [1] is 1. Besides, the IC50 came to 6.6 µM in assay [3], 5.96 µM in assay [5], 18.5 µM in assay [8] and 3.38 µM in assay [2]. The inhibition entry in assay [4] and in assay [7] was “inactive” in each case.

In the case of `O=C(/C=C/c1cccc(Cl)c1)NC(Cc1ccc2cc(OCc3ccccc3F)ccc2c1)C(=O)O` (racemic), in assay [1], the Ratio IC50 came to 1. In addition, the IC50 in assay [3] is 5.35 µM; in assay [5], 7.24 µM; in assay [8], 13.2 µM; in assay [2] it was 4 µM. Moreover, the inhibition entry in assay [4] and in assay [7] was “inactive” each time.

For the compound `O=C(/C=C/c1ccc(Cl)cc1)NC(Cc1ccc2cc(OCc3ccccc3F)ccc2c1)C(=O)O` (racemic), the Ratio IC50 in assay [1] was found to be 1. For the same compound, the IC50 in assay [3] amounted to 2.63 µM; in assay [5], 4.33 µM; in assay [8] it was 16.3 µM; in assay [2] it was 2.59 µM. Also, the inhibition result in assay [4] and in assay [7] was “inactive” in each case.

Turning to `O=C(/C=C/c1ccccc1Br)NC(Cc1ccc2cc(OCc3ccccc3F)ccc2c1)C(=O)O` (racemic), in assay [1], the Ratio IC50 is 1. Further, the IC50 in assay [3] was determined as 2.89 µM; in assay [5], 4.66 µM; in assay [8] it was 11 µM; in assay [2] it was 1.77 µM. The inhibition entry in assay [4] and in assay [7] was “inactive” in each case.

Consider `O=C(/C=C/c1ccc(Br)cc1)NC(Cc1ccc2cc(OCc3ccccc3F)ccc2c1)C(=O)O` (racemic), for which, in assay [1], the Ratio IC50 was 1. Moreover, the IC50 was found to be 2.49 µM in assay [3], 3.67 µM in assay [5], 13 µM in assay [8] and 1.57 µM in assay [2]. The inhibition entry in assay [4] and in assay [7] was “inactive” each time.

Consider `O=C(/C=C/c1ccc(Cl)cc1Cl)NC(Cc1ccc2cc(OCc3ccccc3F)ccc2c1)C(=O)O` (racemic), for which the Ratio IC50 in assay [1] amounted to 1. The IC50 in assay [3] turned out to be 8.93 µM; in assay [5] it was 6.11 µM; in assay [8], 12.5 µM; in assay [2], 4.22 µM. Besides, the inhibition entry in assay [4] and in assay [7] was “inactive” each time.

In the case of `O=C(/C=C/c1ccc(Cl)c(Cl)c1)NC(Cc1ccc2cc(OCc3ccccc3F)ccc2c1)C(=O)O` (racemic), the 50% inhibitory concentration (IC50) in assay [3] was found to be 5.63 µM; in assay [5] it was 15.3 µM; in assay [8], 10.7 µM; in assay [2], 4.71 µM. The inhibition result in assay [4] and in assay [7] was “inactive” in each case.

Turning to `COc1cccc(/C=C/C(=O)NC(Cc2ccc3cc(OCc4ccccc4F)ccc3c2)C(=O)O)c1` (racemic), the Ratio IC50 in assay [1] was determined as 1. Further, the IC50 in assay [3] is 10.7 µM; in assay [5], 15.2 µM; in assay [8] it was 16.4 µM; in assay [2], 8.15 µM. Besides, the inhibition result in assay [4] and in assay [7] was “inactive” throughout.

Turning to `COc1ccc(/C=C/C(=O)NC(Cc2ccc3cc(OCc4ccccc4F)ccc3c2)C(=O)O)cc1` (racemic), the Ratio IC50 in assay [1] stood at 1. Further, the IC50 in assay [3] turned out to be 14 µM; in assay [5], 9.21 µM; in assay [2], 5.9 µM. Also, the inhibition result in assay [4], in assay [6] and in assay [7] was “inactive” in each case.

Regarding `C[C@H]1[C@H](C)CC[C@]2(C(=O)O)CC[C@]3(C)C(=CC[C@@H]4[C@@]5(C)CC[C@H](O)C(C)(C)[C@@H]5CC[C@]43C)[C@H]12` [URSOLIC ACID], the IC50 in assay [5] stood at 6.7 µM.

Source of the values: ChEMBL document CHEMBL1821688, “Synthesis and biological evaluation of (±)-3-(2-(2-fluorobenzyloxy) naphthalen-6-yl)-2-aminopropanoic acid derivatives as novel PTP1B inhibitors” (Eur J Med Chem, 2011).
